Assay results as given in ChEMBL document CHEMBL1154186, “Synthesis, kinase inhibitory potencies, and in vitro antiproliferative evaluation of new Pim kinase inhibitors” (J Med Chem, 2009).

Legend:
[1] = molecular target: Mitogen-activated protein kinase 9 (Homo sapiens) (UniProt P45984); test: Inhibition of JNK2 assessed as residual enzyme activity at 10 uM relative to untreated control
Procedure, shortened: (§1)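 Kinases of human origin, except CK1δ, which is rat. Run in 50 mM Tris/HCl pH 7.5, 0.1 mM EGTA, 0.1% 2-mercaptoethanol and 10 mM Mg acetate, with [γ-33P]ATP at 20 µM, 30 min at 21 °C. Acid-stopped and captured on P81 filters. Compound tested at 10 µM; residual % of uninhibited control, duplicate determinations.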

[2] = molecular target: Mitogen-activated protein kinase 10 (Homo sapiens) (UniProt P53779); test: Inhibition of JNK3 assessed as residual enzyme activity at 10 uM relative to untreated control
Procedure, shortened: (§2)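 Assayed with [γ-33P]ATP at 50 µM and 10 mM Mg acetate in 50 mM Tris/HCl pH 7.5, 0.1 mM EGTA, 0.1% 2-mercaptoethanol, 30 min, 21 °C. Phosphoric acid stop, P81 filter capture. ERK2 and Lck are mouse; AMPK is rat. 10 µM compound; % activity remaining relative to control without inhibitor, duplicates.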

[3] = molecular target: MAP kinase-activated protein kinase 2 (Homo sapiens) (UniProt P49137); test: Inhibition of MAPKAPK2 assessed as residual enzyme activity at 10 uM relative to untreated control; procedure, shortened: as §1
[4] = molecular target: Cyclin-dependent kinase 2/cyclin A (Homo sapiens) (UniProt P24941+P20248+P78396); test: Inhibition of CDK2/Cyclin A assessed as residual enzyme activity at 10 uM relative to untreated control; assay type: protein-complex assay; procedure, shortened: as §1
[5] = molecular target: Maternal embryonic leucine zipper kinase (Homo sapiens) (UniProt Q14680); test: Inhibition of MELK assessed as residual enzyme activity at 10 uM relative to untreated control; procedure, shortened: as §2
[6] = molecular target: MAP/microtubule affinity-regulating kinase 3 (Homo sapiens) (UniProt P27448); test: Inhibition of MARK3 assessed as residual enzyme activity at 10 uM relative to untreated control
Procedure, shortened: (§3)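 Radiometric filter-binding assay at 21 °C for 30 min. Mix: 50 mM Tris/HCl pH 7.5, 0.1 mM EGTA, 0.1% 2-mercaptoethanol, 10 mM Mg acetate and [γ-33P]ATP (800 cpm/pmol) at 5 µM. Stopped with orthophosphoric acid and spotted on P81. Compound at 10 µM; activity given as % remaining versus no-inhibitor control, duplicates. Kinases human full-length unless noted.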

[7] = molecular target: T1, Mitogen-activated protein kinase 12 (Homo sapiens) (UniProt P53778); test: Inhibition of p38-gamma assessed as residual enzyme activity at 10 uM relative to untreated control
T1 sequence (whole entry): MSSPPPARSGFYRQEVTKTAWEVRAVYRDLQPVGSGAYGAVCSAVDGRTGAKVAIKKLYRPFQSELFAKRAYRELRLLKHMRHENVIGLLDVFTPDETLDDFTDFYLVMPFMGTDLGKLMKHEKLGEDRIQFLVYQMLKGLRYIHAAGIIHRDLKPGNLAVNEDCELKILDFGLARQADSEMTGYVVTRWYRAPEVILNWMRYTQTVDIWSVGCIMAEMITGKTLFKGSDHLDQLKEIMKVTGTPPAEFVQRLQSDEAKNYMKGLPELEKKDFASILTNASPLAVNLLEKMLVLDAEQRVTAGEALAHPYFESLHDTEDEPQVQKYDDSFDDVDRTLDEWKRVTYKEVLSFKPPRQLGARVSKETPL
Procedure, shortened: (§4)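 p38γ and p38δ MAPK run at 5 µM [γ-33P]ATP, and p38α at 50 µM, each with 10 mM Mg acetate. Buffer 50 mM Tris/HCl pH 7.5, 0.1 mM EGTA, 0.1% 2-mercaptoethanol. 10 µM compound, 30 min at 21 °C. P81 filter capture. Residual activity relative to control, duplicates.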

[8] = molecular target: Serine/threonine-protein kinase pim-2 (Homo sapiens) (UniProt Q9P1W9); test: Inhibition of Pim-2 assessed as residual enzyme activity at 10 uM relative to untreated control
[9] = molecular target: Glycogen synthase kinase-3 beta (Homo sapiens) (UniProt P49841); test: Inhibition of GSK3-beta assessed as residual enzyme activity at 10 uM relative to untreated control; procedure, shortened: as §3
[10] = molecular target: Serine/threonine-protein kinase PAK 4 (Homo sapiens) (UniProt O96013); test: Inhibition of PAK4 assessed as residual enzyme activity at 10 uM relative to untreated control; procedure, shortened: as §3
[11] = molecular target: T2, Serine/threonine-protein kinase Sgk1 (Homo sapiens) (UniProt O00141); test: Inhibition of SGK1 assessed as residual enzyme activity at 10 uM relative to untreated control
T2 sequence (whole entry): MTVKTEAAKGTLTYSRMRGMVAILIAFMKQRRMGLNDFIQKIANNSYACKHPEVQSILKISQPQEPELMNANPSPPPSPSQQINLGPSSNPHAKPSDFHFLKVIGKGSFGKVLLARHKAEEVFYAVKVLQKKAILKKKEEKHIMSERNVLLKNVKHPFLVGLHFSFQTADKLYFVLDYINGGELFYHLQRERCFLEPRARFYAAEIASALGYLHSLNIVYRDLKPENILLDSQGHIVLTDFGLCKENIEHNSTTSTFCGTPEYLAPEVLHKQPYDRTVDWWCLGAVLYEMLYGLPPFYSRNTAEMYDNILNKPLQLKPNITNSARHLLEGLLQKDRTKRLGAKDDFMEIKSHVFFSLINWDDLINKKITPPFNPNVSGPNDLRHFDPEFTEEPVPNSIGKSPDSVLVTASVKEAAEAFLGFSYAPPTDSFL
Procedure, shortened: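 Buffer Tris/HCl pH 7.5, EGTA and 2-mercaptoethanol. 30 min at 21 °C, compound at 10 µM. P81 filter read-out. Residual activity versus control, duplicates.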

[12] = molecular target: Myosin light chain kinase, smooth muscle (Homo sapiens) (UniProt Q15746); test: Inhibition of smMLCK assessed as residual enzyme activity at 10 uM relative to untreated control
[13] = molecular target: MAP kinase-interacting serine/threonine-protein kinase 2 (Homo sapiens) (UniProt Q9HBH9); test: Inhibition of MNK2 assessed as residual enzyme activity at 10 uM relative to untreated control; procedure, shortened: as §2
[14] = molecular target: MAP kinase-activated protein kinase 3 (Homo sapiens) (UniProt Q16644); test: Inhibition of MAPKAPK3 assessed as residual enzyme activity at 10 uM relative to untreated control; procedure, shortened: as §1
[15] = molecular target: Calcium/calmodulin-dependent protein kinase kinase 2 (Homo sapiens) (UniProt Q96RR4); test: Inhibition of CAMKKbeta assessed as residual enzyme activity at 10 uM relative to untreated control
[16] = molecular target: Mitogen-activated protein kinase 14 (Homo sapiens) (UniProt Q16539); test: Inhibition of p38alpha assessed as residual enzyme activity at 10 uM relative to untreated control; procedure, shortened: as §4
[17] = Inhibition of PHK assessed as residual enzyme activity at 10 uM relative to untreated control
[18] = molecular target: RAC-beta serine/threonine-protein kinase (Homo sapiens) (UniProt P31751); test: Inhibition of PKBbeta assessed as residual enzyme activity at 10 uM relative to untreated control; procedure, shortened: as §2
[19] = molecular target: Serine/threonine-protein kinase PAK 5 (Homo sapiens) (UniProt Q9P286); test: Inhibition of PAK5 assessed as residual enzyme activity at 10 uM relative to untreated control; procedure, shortened: as §1
Chain of Serine/threonine-protein kinase PAK 5 (Homo sapiens) (Q9P286 whole entry, looked up): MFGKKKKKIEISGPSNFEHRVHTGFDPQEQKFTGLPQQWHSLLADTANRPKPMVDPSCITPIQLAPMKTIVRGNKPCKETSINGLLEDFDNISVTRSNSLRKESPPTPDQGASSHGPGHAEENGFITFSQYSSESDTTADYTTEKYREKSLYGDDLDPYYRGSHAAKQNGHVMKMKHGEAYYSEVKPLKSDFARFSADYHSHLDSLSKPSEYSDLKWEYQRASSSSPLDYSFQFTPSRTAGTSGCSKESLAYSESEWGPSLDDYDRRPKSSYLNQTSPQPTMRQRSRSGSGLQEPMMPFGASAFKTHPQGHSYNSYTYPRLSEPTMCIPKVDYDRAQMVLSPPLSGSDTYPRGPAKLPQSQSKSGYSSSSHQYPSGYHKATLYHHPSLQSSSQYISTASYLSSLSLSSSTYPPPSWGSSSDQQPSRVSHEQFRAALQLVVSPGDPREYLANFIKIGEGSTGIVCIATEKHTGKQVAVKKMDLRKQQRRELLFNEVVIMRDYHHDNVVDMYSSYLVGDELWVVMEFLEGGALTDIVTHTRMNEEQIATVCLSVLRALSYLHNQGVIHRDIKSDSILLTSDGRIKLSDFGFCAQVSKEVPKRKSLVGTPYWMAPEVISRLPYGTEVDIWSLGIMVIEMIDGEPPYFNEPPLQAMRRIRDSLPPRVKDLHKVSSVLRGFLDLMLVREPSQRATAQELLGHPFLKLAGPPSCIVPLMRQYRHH

Chain of Maternal embryonic leucine zipper kinase (Homo sapiens) (Q14680 whole entry, looked up): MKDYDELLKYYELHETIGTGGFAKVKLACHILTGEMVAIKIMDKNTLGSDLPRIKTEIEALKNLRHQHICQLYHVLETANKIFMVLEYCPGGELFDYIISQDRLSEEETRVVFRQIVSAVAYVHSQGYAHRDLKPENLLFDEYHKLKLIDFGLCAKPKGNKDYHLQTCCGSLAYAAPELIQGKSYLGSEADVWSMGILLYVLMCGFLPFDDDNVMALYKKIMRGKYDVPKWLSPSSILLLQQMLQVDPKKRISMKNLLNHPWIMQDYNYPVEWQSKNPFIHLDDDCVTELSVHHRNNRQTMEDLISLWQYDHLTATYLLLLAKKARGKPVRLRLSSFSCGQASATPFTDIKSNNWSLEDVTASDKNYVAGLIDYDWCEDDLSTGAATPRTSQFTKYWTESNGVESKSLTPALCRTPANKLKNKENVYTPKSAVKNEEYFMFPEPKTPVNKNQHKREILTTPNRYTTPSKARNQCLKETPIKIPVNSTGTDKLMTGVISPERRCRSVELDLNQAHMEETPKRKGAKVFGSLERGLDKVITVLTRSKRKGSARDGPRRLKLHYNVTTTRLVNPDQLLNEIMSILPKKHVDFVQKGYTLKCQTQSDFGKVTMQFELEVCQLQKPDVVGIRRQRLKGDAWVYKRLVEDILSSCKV
Chain of Serine/threonine-protein kinase pim-2 (Homo sapiens) (Q9P1W9 whole entry, looked up): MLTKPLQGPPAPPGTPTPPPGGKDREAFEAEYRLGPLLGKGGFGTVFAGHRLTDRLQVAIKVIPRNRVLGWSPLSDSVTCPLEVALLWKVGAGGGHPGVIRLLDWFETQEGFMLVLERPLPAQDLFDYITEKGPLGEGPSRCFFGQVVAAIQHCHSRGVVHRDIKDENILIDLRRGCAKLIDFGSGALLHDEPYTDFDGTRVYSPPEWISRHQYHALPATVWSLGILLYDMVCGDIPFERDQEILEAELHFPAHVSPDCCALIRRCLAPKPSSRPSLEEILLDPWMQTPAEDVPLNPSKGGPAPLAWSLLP
Chain of Calcium/calmodulin-dependent protein kinase kinase 2 (Homo sapiens) (Q96RR4 2-588 limits assumed): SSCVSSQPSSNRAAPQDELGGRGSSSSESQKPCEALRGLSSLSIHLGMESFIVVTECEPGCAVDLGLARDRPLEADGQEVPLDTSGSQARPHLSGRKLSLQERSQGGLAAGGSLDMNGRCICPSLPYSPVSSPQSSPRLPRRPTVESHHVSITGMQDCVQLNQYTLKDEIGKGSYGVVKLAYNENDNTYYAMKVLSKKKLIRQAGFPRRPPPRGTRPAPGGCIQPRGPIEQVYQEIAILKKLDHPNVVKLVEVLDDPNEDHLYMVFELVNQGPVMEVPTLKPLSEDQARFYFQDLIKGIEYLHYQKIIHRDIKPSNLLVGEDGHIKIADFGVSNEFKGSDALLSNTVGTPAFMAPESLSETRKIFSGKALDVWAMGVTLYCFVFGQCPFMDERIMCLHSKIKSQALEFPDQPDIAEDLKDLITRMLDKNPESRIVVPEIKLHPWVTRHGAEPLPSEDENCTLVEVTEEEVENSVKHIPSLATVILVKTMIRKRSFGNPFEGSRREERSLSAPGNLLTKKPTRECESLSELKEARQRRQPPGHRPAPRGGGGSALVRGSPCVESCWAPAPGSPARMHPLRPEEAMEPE
Chain of Mitogen-activated protein kinase 10 (Homo sapiens) (P53779 whole entry): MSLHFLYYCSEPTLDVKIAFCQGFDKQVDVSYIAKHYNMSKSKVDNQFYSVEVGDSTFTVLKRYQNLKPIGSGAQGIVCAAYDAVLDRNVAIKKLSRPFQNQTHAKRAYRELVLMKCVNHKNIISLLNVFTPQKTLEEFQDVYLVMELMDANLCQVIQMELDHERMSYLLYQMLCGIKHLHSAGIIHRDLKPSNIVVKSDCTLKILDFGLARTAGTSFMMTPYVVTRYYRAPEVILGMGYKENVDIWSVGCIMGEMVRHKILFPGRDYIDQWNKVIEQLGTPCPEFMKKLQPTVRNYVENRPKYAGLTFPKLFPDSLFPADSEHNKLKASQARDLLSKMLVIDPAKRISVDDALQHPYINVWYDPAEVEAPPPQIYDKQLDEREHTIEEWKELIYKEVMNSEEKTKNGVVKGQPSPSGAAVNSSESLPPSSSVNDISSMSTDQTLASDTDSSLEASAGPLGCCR
Chain of Mitogen-activated protein kinase 14 (Homo sapiens) (Q16539 whole entry): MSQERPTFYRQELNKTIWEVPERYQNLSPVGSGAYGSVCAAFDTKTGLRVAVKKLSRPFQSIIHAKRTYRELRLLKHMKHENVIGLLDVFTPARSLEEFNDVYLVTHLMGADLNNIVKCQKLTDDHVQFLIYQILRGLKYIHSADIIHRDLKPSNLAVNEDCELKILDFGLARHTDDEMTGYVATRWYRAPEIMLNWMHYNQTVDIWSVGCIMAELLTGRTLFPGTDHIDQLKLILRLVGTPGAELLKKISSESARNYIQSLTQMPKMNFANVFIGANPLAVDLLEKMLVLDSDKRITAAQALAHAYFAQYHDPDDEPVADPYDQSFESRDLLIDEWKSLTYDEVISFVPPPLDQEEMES
Chain of MAP kinase-activated protein kinase 2 (Homo sapiens) (P49137 whole entry, looked up): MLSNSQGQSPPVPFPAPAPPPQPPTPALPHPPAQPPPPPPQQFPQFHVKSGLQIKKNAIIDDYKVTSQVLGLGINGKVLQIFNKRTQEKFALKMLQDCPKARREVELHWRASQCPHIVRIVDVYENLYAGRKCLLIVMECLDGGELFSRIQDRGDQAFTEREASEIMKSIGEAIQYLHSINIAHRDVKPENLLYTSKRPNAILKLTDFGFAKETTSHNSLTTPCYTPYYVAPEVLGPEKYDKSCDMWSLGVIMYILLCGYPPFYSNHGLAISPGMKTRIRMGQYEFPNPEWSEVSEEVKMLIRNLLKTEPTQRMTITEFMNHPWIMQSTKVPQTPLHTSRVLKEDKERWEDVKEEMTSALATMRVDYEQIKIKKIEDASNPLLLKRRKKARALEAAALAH
Chain of Mitogen-activated protein kinase 9 (Homo sapiens) (P45984 whole entry, looked up): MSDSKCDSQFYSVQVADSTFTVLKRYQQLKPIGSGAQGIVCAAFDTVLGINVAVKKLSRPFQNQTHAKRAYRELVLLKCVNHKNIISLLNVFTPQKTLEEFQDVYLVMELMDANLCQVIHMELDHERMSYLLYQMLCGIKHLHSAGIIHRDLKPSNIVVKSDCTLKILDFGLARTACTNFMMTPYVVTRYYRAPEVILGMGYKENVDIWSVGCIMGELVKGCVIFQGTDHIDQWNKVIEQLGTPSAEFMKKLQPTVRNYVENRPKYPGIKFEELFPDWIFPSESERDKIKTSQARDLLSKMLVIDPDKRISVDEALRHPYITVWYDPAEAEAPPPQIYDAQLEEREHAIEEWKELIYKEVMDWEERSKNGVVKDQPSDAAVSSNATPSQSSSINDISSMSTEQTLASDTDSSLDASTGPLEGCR
Chain of Glycogen synthase kinase-3 beta (Homo sapiens) (P49841 whole entry, looked up): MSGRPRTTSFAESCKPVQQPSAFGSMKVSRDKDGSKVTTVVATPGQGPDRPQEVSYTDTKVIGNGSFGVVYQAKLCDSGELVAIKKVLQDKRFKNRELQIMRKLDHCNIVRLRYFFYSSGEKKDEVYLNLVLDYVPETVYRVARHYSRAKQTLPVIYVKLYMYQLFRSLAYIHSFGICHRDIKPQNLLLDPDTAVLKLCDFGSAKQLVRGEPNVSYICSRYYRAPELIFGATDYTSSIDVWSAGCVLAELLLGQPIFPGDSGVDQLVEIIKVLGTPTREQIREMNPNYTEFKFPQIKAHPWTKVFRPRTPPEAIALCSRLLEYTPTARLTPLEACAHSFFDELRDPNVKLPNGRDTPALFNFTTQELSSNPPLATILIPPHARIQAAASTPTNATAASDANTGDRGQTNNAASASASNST
Chain of MAP kinase-activated protein kinase 3 (Homo sapiens) (Q16644 whole entry, looked up): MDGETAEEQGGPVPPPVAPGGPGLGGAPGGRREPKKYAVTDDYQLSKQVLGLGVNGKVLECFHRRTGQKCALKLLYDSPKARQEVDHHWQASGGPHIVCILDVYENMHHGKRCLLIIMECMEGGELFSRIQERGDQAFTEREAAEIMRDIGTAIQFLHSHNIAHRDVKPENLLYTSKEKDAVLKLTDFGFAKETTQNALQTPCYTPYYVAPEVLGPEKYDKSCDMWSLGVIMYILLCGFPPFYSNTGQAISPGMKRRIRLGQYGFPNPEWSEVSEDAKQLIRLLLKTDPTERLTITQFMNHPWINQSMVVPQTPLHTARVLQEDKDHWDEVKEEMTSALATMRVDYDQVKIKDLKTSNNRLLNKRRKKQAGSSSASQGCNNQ

Activity [1] [%]	Activity [2] [%]	Activity [3] [%]	Activity [4] [%]	Activity [5] [%]	Activity [6] [%]	Activity [7] [%]	Activity [8] [%]	Activity [9] [%]	Activity [10] [%]	Activity [11] [%]	Activity [12] [%]	Activity [13] [%]	Activity [14] [%]	Activity [15] [%]	Activity [16] [%]	Activity [17] [%]	Activity [18] [%]	Activity [19] [%]	Structure (SMILES)
118	108	118	97	93	116	111	62	111	84	82	86	95	89	93	108	90	107	82	c1ccc2c(c1)[nH]c1c2ccc2cc[nH]c21
130	111	95	95	82	94	111	77	102	84	102	82	103	88	87	115	71	107	99	c1ccc2c(c1)[nH]c1c3cc[nH]c3ccc21
111	96	95	109	89	105	109	102	96	88	105	91	109	90	102	108	88	107	96	O=Cc1c[nH]c2ccc3c4ccccc4[nH]c3c12
128	113	84	74	61	88	74		88	88	64	60	55	69	56	102	33	98	87	O=Cc1c[nH]c2c1ccc1c3ccccc3[nH]c12
